Test results taken from ChEMBL document CHEMBL2424622, “Development of amino-pyrimidine inhibitors of c-Jun N-terminal kinase (JNK): kinase profiling guided optimization of a 1,2,3-benzotriazole lead” (Bioorg Med Chem Lett, 2013).

Legend:
[1] = target: T1, Serine/threonine-protein kinase TNNI3K (Homo sapiens) (UniProt Q59H18); experiment: Competitive binding affinity to […] (unknown origin) at 10 uM in presence of ATP relative to control
T1 sequence (whole entry): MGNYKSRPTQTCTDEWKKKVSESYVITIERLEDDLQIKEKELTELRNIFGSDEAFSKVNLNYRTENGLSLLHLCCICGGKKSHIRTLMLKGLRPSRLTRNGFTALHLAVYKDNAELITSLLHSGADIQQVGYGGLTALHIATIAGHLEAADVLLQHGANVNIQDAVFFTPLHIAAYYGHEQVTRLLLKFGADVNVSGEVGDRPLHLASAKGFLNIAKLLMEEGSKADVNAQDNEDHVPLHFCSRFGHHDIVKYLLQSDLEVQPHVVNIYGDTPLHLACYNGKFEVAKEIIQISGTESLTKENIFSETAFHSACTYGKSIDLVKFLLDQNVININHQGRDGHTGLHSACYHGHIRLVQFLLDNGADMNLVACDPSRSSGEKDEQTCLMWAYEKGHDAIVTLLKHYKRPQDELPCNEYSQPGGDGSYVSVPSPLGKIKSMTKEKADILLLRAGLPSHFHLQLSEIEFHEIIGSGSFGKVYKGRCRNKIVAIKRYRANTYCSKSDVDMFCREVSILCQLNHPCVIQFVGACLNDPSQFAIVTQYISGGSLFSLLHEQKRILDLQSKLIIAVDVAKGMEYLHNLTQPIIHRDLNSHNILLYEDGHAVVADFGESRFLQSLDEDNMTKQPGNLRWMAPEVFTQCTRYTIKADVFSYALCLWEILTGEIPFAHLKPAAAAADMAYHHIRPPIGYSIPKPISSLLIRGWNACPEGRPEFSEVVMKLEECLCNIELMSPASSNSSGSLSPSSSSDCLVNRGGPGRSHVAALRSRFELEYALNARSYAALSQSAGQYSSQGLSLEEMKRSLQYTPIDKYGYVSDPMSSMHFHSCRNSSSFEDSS

[2] = target: Myosin-IIIa (Homo sapiens) (UniProt Q8NEV4); experiment: Competitive binding affinity to MYO3A (unknown origin) at 10 uM in presence of ATP relative to control
Myosin-IIIa (Homo sapiens), sequence (Q8NEV4 whole entry): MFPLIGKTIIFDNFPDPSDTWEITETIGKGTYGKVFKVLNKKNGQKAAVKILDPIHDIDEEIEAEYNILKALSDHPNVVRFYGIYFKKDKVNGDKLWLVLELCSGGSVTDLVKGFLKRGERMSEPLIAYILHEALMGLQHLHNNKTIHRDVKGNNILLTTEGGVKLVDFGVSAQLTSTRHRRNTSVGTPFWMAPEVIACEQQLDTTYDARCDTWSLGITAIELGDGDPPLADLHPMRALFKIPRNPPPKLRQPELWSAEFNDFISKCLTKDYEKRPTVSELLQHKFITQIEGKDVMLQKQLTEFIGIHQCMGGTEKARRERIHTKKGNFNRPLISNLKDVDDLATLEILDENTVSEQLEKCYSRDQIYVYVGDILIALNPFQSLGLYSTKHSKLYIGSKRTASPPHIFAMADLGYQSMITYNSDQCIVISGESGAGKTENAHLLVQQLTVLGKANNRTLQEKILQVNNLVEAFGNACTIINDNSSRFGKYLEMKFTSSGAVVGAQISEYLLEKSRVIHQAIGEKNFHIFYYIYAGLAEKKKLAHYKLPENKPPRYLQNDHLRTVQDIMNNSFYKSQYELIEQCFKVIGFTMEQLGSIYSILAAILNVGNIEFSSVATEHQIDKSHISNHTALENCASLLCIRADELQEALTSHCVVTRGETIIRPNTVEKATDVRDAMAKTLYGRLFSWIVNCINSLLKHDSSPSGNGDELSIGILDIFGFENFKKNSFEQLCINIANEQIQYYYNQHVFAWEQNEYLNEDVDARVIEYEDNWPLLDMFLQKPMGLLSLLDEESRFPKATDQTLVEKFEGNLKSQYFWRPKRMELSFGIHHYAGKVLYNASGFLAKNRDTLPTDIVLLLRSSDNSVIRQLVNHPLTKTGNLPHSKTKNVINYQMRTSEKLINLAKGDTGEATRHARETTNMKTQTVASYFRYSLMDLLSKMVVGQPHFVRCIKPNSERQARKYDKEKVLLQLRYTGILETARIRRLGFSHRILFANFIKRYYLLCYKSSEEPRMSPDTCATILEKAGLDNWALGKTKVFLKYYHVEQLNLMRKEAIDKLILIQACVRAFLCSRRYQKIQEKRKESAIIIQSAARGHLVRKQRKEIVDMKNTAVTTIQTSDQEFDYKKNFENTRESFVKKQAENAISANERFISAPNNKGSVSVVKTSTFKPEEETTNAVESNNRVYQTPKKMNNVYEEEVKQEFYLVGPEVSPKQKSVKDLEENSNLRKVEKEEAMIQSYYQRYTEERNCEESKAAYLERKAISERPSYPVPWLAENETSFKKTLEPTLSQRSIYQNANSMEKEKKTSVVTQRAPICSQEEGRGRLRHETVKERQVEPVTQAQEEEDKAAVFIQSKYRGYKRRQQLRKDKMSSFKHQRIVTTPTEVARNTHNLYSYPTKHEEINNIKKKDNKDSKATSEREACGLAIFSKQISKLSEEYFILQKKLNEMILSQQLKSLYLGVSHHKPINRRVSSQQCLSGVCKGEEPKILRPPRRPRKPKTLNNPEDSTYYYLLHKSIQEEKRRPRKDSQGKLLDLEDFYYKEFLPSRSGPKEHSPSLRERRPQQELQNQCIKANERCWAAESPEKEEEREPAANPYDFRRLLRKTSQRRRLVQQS

[3] = target: Serine/threonine-protein kinase 32C (Homo sapiens) (UniProt Q86UX6); experiment: Competitive binding affinity to YANK3 (unknown origin) at 10 uM in presence of ATP relative to control
[4] = target: Citron Rho-interacting kinase (Homo sapiens, UniProt O14578); experiment: Competitive binding affinity to CIT (unknown origin) at 10 uM in presence of ATP relative to control
Citron Rho-interacting kinase, sequence (O14578 whole entry): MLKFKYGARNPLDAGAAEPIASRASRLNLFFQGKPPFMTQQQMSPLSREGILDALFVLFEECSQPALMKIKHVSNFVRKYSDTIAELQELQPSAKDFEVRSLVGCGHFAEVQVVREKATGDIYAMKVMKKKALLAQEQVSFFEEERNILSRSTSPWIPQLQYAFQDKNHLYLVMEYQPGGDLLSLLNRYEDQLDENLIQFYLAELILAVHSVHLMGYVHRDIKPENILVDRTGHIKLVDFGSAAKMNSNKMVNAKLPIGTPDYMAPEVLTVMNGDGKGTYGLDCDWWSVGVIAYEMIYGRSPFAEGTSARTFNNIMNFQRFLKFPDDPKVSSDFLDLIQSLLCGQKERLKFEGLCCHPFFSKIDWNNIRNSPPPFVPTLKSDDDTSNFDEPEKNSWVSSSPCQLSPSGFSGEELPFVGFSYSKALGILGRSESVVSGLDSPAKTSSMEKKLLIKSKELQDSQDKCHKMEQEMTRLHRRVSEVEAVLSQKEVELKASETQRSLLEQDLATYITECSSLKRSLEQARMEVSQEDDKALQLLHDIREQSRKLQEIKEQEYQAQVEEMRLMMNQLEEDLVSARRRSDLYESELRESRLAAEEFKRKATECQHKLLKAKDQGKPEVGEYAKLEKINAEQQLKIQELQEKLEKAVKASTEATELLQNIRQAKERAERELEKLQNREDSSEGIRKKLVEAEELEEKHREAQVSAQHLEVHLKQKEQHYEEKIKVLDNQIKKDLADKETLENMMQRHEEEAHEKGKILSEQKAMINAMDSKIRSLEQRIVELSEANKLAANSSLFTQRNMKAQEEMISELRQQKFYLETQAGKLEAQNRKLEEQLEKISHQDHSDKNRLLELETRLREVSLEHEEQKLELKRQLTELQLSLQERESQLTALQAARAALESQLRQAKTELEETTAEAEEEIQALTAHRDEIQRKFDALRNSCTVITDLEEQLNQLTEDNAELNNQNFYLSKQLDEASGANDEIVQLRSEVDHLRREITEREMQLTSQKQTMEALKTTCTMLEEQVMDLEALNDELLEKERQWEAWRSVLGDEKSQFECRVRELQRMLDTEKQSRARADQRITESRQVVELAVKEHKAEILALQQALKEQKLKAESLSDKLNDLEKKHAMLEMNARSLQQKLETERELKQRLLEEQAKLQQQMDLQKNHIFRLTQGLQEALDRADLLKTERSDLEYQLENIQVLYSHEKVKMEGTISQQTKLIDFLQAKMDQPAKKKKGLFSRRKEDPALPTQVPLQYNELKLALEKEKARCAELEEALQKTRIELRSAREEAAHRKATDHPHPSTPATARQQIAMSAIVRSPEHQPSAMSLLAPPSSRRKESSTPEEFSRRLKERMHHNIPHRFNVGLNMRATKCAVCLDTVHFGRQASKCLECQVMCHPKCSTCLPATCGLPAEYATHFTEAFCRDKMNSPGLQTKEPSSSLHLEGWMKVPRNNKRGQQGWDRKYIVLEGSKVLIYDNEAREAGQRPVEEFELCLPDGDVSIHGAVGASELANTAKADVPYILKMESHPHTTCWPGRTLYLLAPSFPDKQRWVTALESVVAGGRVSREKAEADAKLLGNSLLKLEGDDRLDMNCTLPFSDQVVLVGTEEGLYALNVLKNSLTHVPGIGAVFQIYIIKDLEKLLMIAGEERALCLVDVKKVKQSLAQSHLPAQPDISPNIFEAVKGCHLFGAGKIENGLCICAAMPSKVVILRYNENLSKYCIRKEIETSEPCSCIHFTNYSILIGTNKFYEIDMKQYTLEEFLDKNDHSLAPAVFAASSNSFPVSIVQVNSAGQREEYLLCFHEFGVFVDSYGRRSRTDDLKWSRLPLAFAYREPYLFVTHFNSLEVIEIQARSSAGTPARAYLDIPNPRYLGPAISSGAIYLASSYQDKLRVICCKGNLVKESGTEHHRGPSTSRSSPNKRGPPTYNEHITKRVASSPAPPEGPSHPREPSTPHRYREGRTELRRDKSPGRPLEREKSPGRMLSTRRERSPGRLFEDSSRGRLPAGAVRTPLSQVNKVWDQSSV

[5] = target: Serine/threonine-protein kinase PLK1 (Homo sapiens) (UniProt P53350); experiment: Competitive binding affinity to PLK1 (unknown origin) at 10 uM in presence of ATP relative to control
Serine/threonine-protein kinase PLK1 (Homo sapiens), sequence (P53350 whole entry): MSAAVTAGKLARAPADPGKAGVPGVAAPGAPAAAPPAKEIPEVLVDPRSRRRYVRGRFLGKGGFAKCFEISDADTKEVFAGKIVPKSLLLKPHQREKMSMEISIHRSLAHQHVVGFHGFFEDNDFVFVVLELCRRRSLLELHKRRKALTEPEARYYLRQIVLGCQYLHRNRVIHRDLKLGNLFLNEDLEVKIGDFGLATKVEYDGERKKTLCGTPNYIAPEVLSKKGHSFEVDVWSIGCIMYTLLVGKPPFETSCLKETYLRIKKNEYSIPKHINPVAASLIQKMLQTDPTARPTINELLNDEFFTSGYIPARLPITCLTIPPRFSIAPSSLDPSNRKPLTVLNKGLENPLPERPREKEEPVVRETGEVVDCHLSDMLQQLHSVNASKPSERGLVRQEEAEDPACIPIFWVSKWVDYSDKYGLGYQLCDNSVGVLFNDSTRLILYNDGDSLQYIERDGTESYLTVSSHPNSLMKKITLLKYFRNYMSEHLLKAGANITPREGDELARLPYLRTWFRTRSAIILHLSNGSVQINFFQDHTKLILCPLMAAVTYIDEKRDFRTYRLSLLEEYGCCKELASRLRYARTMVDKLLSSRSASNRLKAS

[6] = target: T2, Muscle, skeletal receptor tyrosine-protein kinase (Homo sapiens) (UniProt O15146); experiment: Competitive binding affinity to MUSK (unknown origin) at 10 uM in presence of ATP relative to control
T2 sequence (whole entry): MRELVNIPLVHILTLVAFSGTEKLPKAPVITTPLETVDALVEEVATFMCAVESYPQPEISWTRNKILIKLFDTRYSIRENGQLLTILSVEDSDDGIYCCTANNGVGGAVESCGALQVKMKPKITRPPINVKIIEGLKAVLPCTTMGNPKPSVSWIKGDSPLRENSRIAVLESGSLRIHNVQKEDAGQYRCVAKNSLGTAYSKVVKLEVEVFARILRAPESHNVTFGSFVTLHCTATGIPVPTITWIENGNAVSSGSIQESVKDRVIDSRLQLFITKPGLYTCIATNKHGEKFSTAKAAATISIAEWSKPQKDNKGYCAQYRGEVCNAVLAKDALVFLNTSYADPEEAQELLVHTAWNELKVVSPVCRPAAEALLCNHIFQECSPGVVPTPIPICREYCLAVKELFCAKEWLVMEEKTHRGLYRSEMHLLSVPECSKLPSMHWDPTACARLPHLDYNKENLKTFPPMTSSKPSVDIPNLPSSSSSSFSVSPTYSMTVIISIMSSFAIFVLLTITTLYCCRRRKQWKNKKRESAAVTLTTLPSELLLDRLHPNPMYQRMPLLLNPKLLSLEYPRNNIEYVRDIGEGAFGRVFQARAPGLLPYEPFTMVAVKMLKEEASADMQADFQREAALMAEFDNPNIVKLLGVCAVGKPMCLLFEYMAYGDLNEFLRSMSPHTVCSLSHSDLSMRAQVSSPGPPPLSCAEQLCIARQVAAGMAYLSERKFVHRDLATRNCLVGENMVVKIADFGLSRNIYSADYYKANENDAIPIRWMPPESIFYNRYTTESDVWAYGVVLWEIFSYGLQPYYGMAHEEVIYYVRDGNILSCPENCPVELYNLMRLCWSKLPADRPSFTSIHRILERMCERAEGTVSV
Method in brief: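 In vitro ATP-site competition binding assay across a diverse panel of 128 kinases, with compound tested at a single concentration. Kinase selectivity scores (S15) were calculated from the panel profiles.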

[7] = target: Mitogen-activated protein kinase kinase kinase 11 (Homo sapiens) (UniProt Q16584); experiment: Competitive binding affinity to MLK3 (unknown origin) at 10 uM in presence of ATP relative to control
Mitogen-activated protein kinase kinase kinase 11 (Homo sapiens), sequence (Q16584 whole entry, looked up): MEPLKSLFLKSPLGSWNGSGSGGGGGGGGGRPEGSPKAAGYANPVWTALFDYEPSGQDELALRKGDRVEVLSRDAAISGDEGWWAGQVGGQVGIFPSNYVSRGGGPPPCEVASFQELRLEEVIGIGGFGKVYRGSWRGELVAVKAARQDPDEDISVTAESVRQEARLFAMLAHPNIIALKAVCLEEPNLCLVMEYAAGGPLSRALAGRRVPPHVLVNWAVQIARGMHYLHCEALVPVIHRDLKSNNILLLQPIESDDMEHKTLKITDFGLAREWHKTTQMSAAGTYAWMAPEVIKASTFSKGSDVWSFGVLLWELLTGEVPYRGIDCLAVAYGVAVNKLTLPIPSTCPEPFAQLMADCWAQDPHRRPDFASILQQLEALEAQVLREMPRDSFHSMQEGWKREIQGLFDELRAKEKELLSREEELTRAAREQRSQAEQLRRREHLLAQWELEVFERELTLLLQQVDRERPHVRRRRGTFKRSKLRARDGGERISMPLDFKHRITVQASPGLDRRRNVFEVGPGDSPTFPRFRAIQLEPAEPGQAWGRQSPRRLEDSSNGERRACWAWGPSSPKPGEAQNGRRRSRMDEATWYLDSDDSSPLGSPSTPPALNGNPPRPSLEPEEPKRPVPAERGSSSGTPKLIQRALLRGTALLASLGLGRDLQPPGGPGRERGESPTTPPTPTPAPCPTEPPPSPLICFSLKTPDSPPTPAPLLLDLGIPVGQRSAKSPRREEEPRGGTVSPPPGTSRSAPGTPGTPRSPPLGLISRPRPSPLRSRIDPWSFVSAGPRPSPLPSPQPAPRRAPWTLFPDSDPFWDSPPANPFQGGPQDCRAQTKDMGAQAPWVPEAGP

Measured: inhibition

O[C@H]1CC[C@H](Nc2nccc(-n3nnc4ccccc43)n2)CC1
98%: [4]
< 50%: all other assays above

CS(=O)(=O)CCCOc1cccc2c1ccn2-c1ccnc(N[C@H]2CC[C@H](C(=O)N3CCC(O)CC3)CC2)n1
> 85%: [4]

O[C@H]1CC[C@H](Nc2nccc(-n3ncc4ccccc43)n2)CC1
75%: [4]
< 50%: all other assays above

O[C@H]1CC[C@H](Nc2nccc(-c3n[nH]c4ccccc34)n2)CC1
< 50%: [1] | [3] | [5] | [6]
88%: [7]

O[C@H]1CC[C@H](Nc2nccc(-n3ccc4ccccc43)n2)CC1
79%: [4]
< 50%: all other assays above
